Test results as given in ChEMBL document CHEMBL1165942, “Synthesis and anti-inflammatory activity of new arylidene-thiazolidine-2,4-diones as PPARgamma ligands” (Bioorg Med Chem, 2010).

Tests used:
[1] = target: T1, Peroxisome proliferator-activated receptor gamma (Homo sapiens, UniProt P37231); test: Displacement of [3H]rosiglitazone from human PPARgamma ligand binding domain expressed in Escherichia coli BL21 after 12 hrs by liquid scintillation counting
T1 sequence (P37231 whole entry): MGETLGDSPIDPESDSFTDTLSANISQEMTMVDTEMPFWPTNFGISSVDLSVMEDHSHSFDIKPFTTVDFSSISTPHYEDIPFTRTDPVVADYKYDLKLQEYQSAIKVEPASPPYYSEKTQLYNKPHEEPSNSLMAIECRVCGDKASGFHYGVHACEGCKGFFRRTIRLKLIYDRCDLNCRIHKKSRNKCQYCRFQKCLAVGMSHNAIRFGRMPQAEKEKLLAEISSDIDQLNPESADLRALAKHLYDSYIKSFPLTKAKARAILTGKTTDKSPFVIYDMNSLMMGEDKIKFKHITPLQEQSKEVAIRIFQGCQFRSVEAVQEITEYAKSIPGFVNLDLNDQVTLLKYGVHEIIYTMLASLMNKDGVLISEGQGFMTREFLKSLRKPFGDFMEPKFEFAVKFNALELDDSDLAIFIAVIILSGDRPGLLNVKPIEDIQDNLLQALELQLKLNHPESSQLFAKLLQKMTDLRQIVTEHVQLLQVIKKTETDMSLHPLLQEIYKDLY
Outline: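 His-tagged hPPARγ LBD purified on Co2+ affinity resin, preincubated 12 h at 4 °C with 40 nM [3H]rosiglitazone (50 Ci/mmol) in 10 mM Tris pH 8.0, 50 mM KCl, 10 mM DTT. Unlabeled ligand or DMSO vehicle added, then a further 12 h at 4 °C. Bound and free label separated on Sephadex G-25 and counted by scintillation. Results as % bound vs vehicle; Ki from concentration-dependent displacement.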

Mus musculus = test: Antiinflammatory activity against carrageenan-induced air pouch inflammation in po dosed mouse assessed as inhibition of leukocyte infiltration administered 1 hr before carrageenan challenge measured after 6 hrs by hemocytometry relative to untreated control

| Structure (SMILES) | Ki [1] | inhibition (INH) (Mus musculus) |
| --- | --- | --- |
| CS(=O)(=O)c1ccc(/C=C2\SC(=O)N(Cc3cccc(Cl)c3)C2=O)cc1 | 43 µM | 63.9% |
| O=C1S/C(=C\c2ccc(-c3ccccc3)cc2)C(=O)N1Cc1cccc(Cl)c1 | 43.6 µM | 67% |
| COc1ccc(/C=C2\SC(=O)N(Cc3cccc(Cl)c3)C2=O)cc1Br |  | 51.5% |
| COc1ccc(/C=C2\SC(=O)N(Cc3cccc(Cl)c3)C2=O)cc1 |  | 42% |
| O=C1S/C(=C\c2ccc3c(c2)Cc2ccccc2-3)C(=O)N1Cc1cccc(Cl)c1 |  | 65.2% |
| COc1ccc(Br)cc1/C=C1\SC(=O)N(Cc2cccc(Cl)c2)C1=O |  | 47.4% |
| O=C1S/C(=C\c2ccc(Cl)cc2Cl)C(=O)N1Cc1c(F)cccc1Cl | 4 µM | 41.6% |
| CS(=O)(=O)c1ccc(/C=C2\SC(=O)N(Cc3ccccc3Br)C2=O)cc1 | 7.3 µM | 73.3% |
| CN(CCOc1ccc(CC2SC(=O)NC2=O)cc1)c1ccccn1 (stereo not drawn) [ROSIGLITAZONE] |  | 72% |
